Experimental data pooled from the literature.
Protocols differ between the studies behind these lines. Converted amounts (≈) assume the structure as drawn.
Organism: Escherichia coli

SMILES | test | test system | quantity | result
O=C(N/N=C/c1ccc([N+](=O)[O-])o1)c1ccc(O)cc1 | microbial growth |  | MIC90 | 31.2 µg/mL (≈ 114 µM)
O=C(Sc1cccccc1=O)c1ccccc1 | microbial growth, broth dilution | ATCC35218 | MIC80 | 19.8 µM (≈ 4.8 µg/mL)
O=C(O)c1cn(C2CC2)c2cc(N3CCNCC3)c(F)cc2c1=O | microbial killing |  | MBC | 19 µM
COC(=O)c1cc(-c2cccc(NC(=S)Nc3ccc(C)cc3)c2)on1 | microbial growth, broth dilution | ATCC25922 | MIC | > 64 µg/mL
CC(C)C(C)CCCCCCCCCCCc1cc(O)cc(O)c1 (centres unmarked) | microbial growth |  | IC50 | 50.2 µM
COC(=O)c1cc(-c2cccc(NC(=S)Nc3ccc(Cl)cc3)c2)on1 | microbial growth, broth dilution | ATCC25922 | MIC | > 64 µg/mL
O=C(N[C@H](CO)[C@H](O)c1ccc([N+](=O)[O-])cc1)C(Cl)Cl | microbial growth |  | MIC90 | 15.6 µg/mL (≈ 48.3 µM)
CC(C)CCCCCCCCCCCCc1cc(O)cc(O)c1 | microbial growth |  | IC50 | 78.1 µM
COC(=O)c1cc(-c2ccc(NC(=O)Nc3ccc(Cl)c(Cl)c3)cc2)on1 | microbial growth, broth dilution | ATCC25922 | MIC | > 64 µg/mL
Cc1c(NN=C(C#N)C2=NC(=O)CS2)c(=O)n(-c2ccccc2)n1C | microbial killing, broth dilution |  | MBC | 0.25 µg/mL
Oc1cccc2cccnc12 | microbial growth, broth dilution | ATCC25922 | IC50 | 49.5 µg/mL
COC(=O)c1cc(-c2cccc(NC(=O)Nc3cc(Cl)ccc3Cl)c2)on1 | microbial growth, broth dilution | ATCC25922 | MIC | > 64 µg/mL
CCCCCCCCCCCCCCCCCCCCc1cc(O)cc(O)c1 | microbial growth |  | IC50 | > 200 µM
C[n+]1c(/C=C/c2ccc(O)cc2)cc(/C=C2\Sc3ccccc3N2CCCN2CCCC2)c2ccccc21.[I-] | microbial growth, broth dilution | ATCCBAA2469 | MIC | 16 µg/mL
